Activity calls are given as the source filed them. The rule behind the calls is not given here.
Legend:
Staphylococcus aureus [1] = test: Antibacterial activity against Staphylococcus aureus ATCC 29213 after 16 to 20 hrs by broth microdilution method; assay type: functional
Procedure, shortened: (§1)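 Broth microdilution per CLSI. Bacteria grown 4-6 h (about 10⁸ CFU/mL), then diluted to about 10⁶ CFU/mL. Medium: Mueller-Hinton broth, except Luria-Bertani broth for E. coli. Compounds in sterile water, twofold series 256-0.5 µg/mL, mixed 1:1 with inoculum, 37 °C for 16-20 h. MIC is the lowest concentration without visible growth. Duplicate wells; experiment repeated at least twice.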

Enterococcus faecalis = test: Antibacterial activity against Enterococcus faecalis ATCC 29212 after 16 to 20 hrs by broth microdilution method; assay type: functional; procedure, shortened: as §1
Escherichia coli [2] = test: Antibacterial activity against Escherichia coli ATCC 25922 after 16 to 20 hrs by broth microdilution method; assay type: functional; procedure, shortened: as §1
Salmonella enterica = test: Antibacterial activity against Salmonella enterica ATCC 13076 after 16 to 20 hrs by broth microdilution method; assay type: functional; procedure, shortened: as §1
[3] = Hemolytic activity in sheep RBC after 1 hr; assay type: ADME, cell-based, Ovis aries, Erythrocyte; conditions: sheep red blood cells (erythrocytes)
Procedure, shortened: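 Sheep red blood cells (150 µL suspension) mixed with 50 µL of compound dilutions (5120-10 µg/mL), 1 h at 37 °C, then centrifuged. Supernatant read at 540 nm. Percent hemolysis calculated relative to RBC-only control (0%) and 0.1% Triton X-100 (100%).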

Staphylococcus aureus [4] = test: Antibacterial activity against methicillin-resistant Staphylococcus aureus clinical isolate 1105183 cono7 after 16 to 20 hrs by broth microdilution method; assay type: functional
Procedure, shortened: (§2)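 CLSI broth microdilution in Mueller-Hinton broth. A 4-6 h culture was diluted to about 10⁶ CFU/mL and mixed 1:1 with compound dilutions prepared at 256 to 0.5 µg/mL from aqueous stocks. Plates were incubated at 37 °C for 16-20 h and read visually for MIC. Each concentration was run in duplicate, and the experiment was repeated at least twice. Vancomycin and meropenem were comparators.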

Staphylococcus aureus [5] = test: Antibacterial activity against methicillin-resistant Staphylococcus aureus clinical isolate 20130911034sau after 16 to 20 hrs by broth microdilution method; assay type: functional; procedure, shortened: as §2
Staphylococcus aureus [6] = test: Antibacterial activity against methicillin-resistant Staphylococcus aureus clinical isolate 0831010 after 16 to 20 hrs by broth microdilution method; assay type: functional; procedure, shortened: as §2
Staphylococcus aureus [7] = test: Antibacterial activity against methicillin-resistant Staphylococcus aureus clinical isolate 1104060 after 16 to 20 hrs by broth microdilution method; assay type: functional; procedure, shortened: as §2
Staphylococcus aureus [8] = test: Antibacterial activity against methicillin-resistant Staphylococcus aureus clinical isolate 20131012632sau after 16 to 20 hrs by broth microdilution method; assay type: functional; procedure, shortened: as §2
Staphylococcus aureus [9] = test: Antibacterial activity against methicillin-resistant Staphylococcus aureus clinical isolate 1207007 after 16 to 20 hrs by broth microdilution method; assay type: functional; procedure, shortened: as §2
Staphylococcus aureus [10] = test: Antibacterial activity against methicillin-resistant Staphylococcus aureus clinical isolate 1-may after 16 to 20 hrs by broth microdilution method; assay type: functional; procedure, shortened: as §2
Staphylococcus aureus [11] = test: Antibacterial activity against methicillin-resistant Staphylococcus aureus clinical isolate 0906202 after 16 to 20 hrs by broth microdilution method; assay type: functional; procedure, shortened: as §2
Staphylococcus aureus [12] = test: Antibacterial activity against methicillin-resistant Staphylococcus aureus clinical isolate 1208143 after 16 to 20 hrs by broth microdilution method; assay type: functional; procedure, shortened: as §2
Klebsiella pneumoniae [13] = test: Antibacterial activity against drug-resistant carbapenemase producing Klebsiella pneumoniae clinical isolate KP-14-8 after 16 to 20 hrs by broth microdilution method; assay type: functional; procedure, shortened: as §2
Klebsiella pneumoniae [14] = test: Antibacterial activity against drug-resistant carbapenemase producing Klebsiella pneumoniae clinical isolate KP-13-45 after 16 to 20 hrs by broth microdilution method; assay type: functional; procedure, shortened: as §2
Klebsiella pneumoniae [15] = test: Antibacterial activity against drug-resistant carbapenemase producing Klebsiella pneumoniae clinical isolate KP-14-3 after 16 to 20 hrs by broth microdilution method; assay type: functional; procedure, shortened: as §2
Klebsiella pneumoniae [16] = test: Antibacterial activity against drug-resistant carbapenemase producing Klebsiella pneumoniae clinical isolate KP-14-1 after 16 to 20 hrs by broth microdilution method; assay type: functional; procedure, shortened: as §2
Klebsiella pneumoniae [17] = test: Antibacterial activity against drug-resistant carbapenemase producing Klebsiella pneumoniae clinical isolate KP-14-4 after 16 to 20 hrs by broth microdilution method; assay type: functional; procedure, shortened: as §2
Klebsiella pneumoniae [18] = test: Antibacterial activity against drug-resistant carbapenemase producing Klebsiella pneumoniae clinical isolate KP-13-54 after 16 to 20 hrs by broth microdilution method; assay type: functional; procedure, shortened: as §2
Klebsiella pneumoniae [19] = test: Antibacterial activity against drug-resistant carbapenemase producing Klebsiella pneumoniae clinical isolate KP-14-2 after 16 to 20 hrs by broth microdilution method; assay type: functional; procedure, shortened: as §2
Klebsiella pneumoniae [20] = test: Antibacterial activity against drug-resistant carbapenemase producing Klebsiella pneumoniae clinical isolate EC-13-23 after 16 to 20 hrs by broth microdilution method; assay type: functional; procedure, shortened: as §2
Klebsiella pneumoniae [21] = test: Antibacterial activity against drug-resistant carbapenemase producing Klebsiella pneumoniae clinical isolate KP-14-5 after 16 to 20 hrs by broth microdilution method; assay type: functional; procedure, shortened: as §2
Klebsiella pneumoniae [22] = test: Antibacterial activity against drug-resistant carbapenemase producing Klebsiella pneumoniae clinical isolate KP-13-55 after 16 to 20 hrs by broth microdilution method; assay type: functional; procedure, shortened: as §2
Klebsiella pneumoniae [23] = test: Antibacterial activity against drug-resistant carbapenemase producing Klebsiella pneumoniae clinical isolate KP-14-45 after 16 to 20 hrs by broth microdilution method; assay type: functional; procedure, shortened: as §2
Klebsiella pneumoniae [24] = test: Antibacterial activity against drug-resistant carbapenemase producing Klebsiella pneumoniae clinical isolate KP-14-18 after 16 to 20 hrs by broth microdilution method; assay type: functional; procedure, shortened: as §2
Escherichia coli [25] = test: Antibacterial activity against drug-resistant NDM1 producing Escherichia coli clinical isolate EC-13-49 after 16 to 20 hrs by broth microdilution method; assay type: functional; procedure, shortened: as §2
Escherichia coli [26] = test: Antibacterial activity against drug-resistant NDM1 producing Escherichia coli clinical isolate Ecl-14-58 after 16 to 20 hrs by broth microdilution method; assay type: functional; procedure, shortened: as §2
Escherichia coli [27] = test: Antibacterial activity against drug-resistant NDM1 producing Escherichia coli clinical isolate KP-13-58 after 16 to 20 hrs by broth microdilution method; assay type: functional; procedure, shortened: as §2
Escherichia coli [28] = test: Antibacterial activity against drug-resistant NDM1 producing Escherichia coli clinical isolate Ecl-13-62 after 16 to 20 hrs by broth microdilution method; assay type: functional; procedure, shortened: as §2
Escherichia coli [29] = test: Antibacterial activity against drug-resistant NDM1 producing Escherichia coli clinical isolate EC-14-54 after 16 to 20 hrs by broth microdilution method; assay type: functional; procedure, shortened: as §2
Escherichia coli [30] = test: Antibacterial activity against drug-resistant NDM1 producing Escherichia coli clinical isolate Ecl-14-59 after 16 to 20 hrs by broth microdilution method; assay type: functional; procedure, shortened: as §2
Escherichia coli [31] = test: Antibacterial activity against drug-resistant NDM1 producing Escherichia coli clinical isolate EA-14-61 after 16 to 20 hrs by broth microdilution method; assay type: functional; procedure, shortened: as §2
Escherichia coli [32] = test: Antibacterial activity against drug-resistant NDM1 producing Escherichia coli clinical isolate Ecl-14-56 after 16 to 20 hrs by broth microdilution method; assay type: functional; procedure, shortened: as §2
Escherichia coli [33] = test: Antibacterial activity against drug-resistant NDM1 producing Escherichia coli clinical isolate 1460 after 16 to 20 hrs by broth microdilution method; assay type: functional; procedure, shortened: as §2
Escherichia coli [34] = test: Antibacterial activity against drug-resistant NDM1 producing Escherichia coli clinical isolate SM-15-84 after 16 to 20 hrs by broth microdilution method; assay type: functional; procedure, shortened: as §2
Escherichia coli [35] = test: Antibacterial activity against drug-resistant NDM1 producing Escherichia coli clinical isolate CF-15-61 after 16 to 20 hrs by broth microdilution method; assay type: functional; procedure, shortened: as §2
Escherichia coli [36] = test: Antibacterial activity against drug-resistant NDM1 producing Escherichia coli clinical isolate CF-13-61 after 16 to 20 hrs by broth microdilution method; assay type: functional; procedure, shortened: as §2
Staphylococcus aureus [37] = test: Induction of cytoplasmic membrane depolarization in Staphylococcus aureus ATCC 29213 at 10 to 20 ug/ml measured every 2 mins for 12 mins by DiSC35 dye-based fluorescence assay; assay type: functional, organism-based
Procedure, shortened: (§3)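 Mid-log cells (~10⁸ CFU/mL) were suspended in PBS (S. aureus) or HEPES/glucose/KCl with EDTA (E. coli). They were preloaded with DiSC3(5) for 30 min (S. aureus) or 40 min (E. coli), and baseline fluorescence was read for 8 min. Compound was added to 20 µg/mL final, and fluorescence (ex 622/em 670 nm) was read every 2 min for 12 min. Water served as control.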

Escherichia coli [38] = test: Induction of cytoplasmic membrane depolarization in Escherichia coli ATCC 25922 at 10 to 20 ug/ml measured every 2 mins for 12 mins by DiSC35 dye-based fluorescence assay; assay type: functional, organism-based; procedure, shortened: as §3
Staphylococcus aureus [39] = test: Induction of inner membrane permeabilization in Staphylococcus aureus ATCC 29213 at 10 to 20 ug/ml measured every 2 mins for 12 mins by propidium iodide staining-based fluorescence assay; assay type: functional, organism-based
Procedure, shortened: (§4)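 Mid-log cells (~10⁸ CFU/mL) were suspended in PBS (S. aureus) or HEPES/glucose/KCl (E. coli). They were preincubated with propidium iodide for 30 min (S. aureus) or 40 min (E. coli), and baseline fluorescence was read for 8 min. Compound was added to 20 µg/mL final, and fluorescence (ex 535/em 617 nm) was read every 2 min for 12 min.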

Escherichia coli [40] = test: Induction of inner membrane permeabilization in Escherichia coli ATCC 25922 at 10 to 20 ug/ml measured every 2 mins for 12 mins by propidium iodide staining-based fluorescence assay; assay type: functional, organism-based; procedure, shortened: as §4

CCCCCCCC[N+](C)(C)CC(=O)Nc1ccc(C(=O)/C=C/c2ccc3ccccc3c2)cc1.[Cl-]
MIC (Staphylococcus aureus [1]): 2 µg/mL
MIC (Enterococcus faecalis): 2 µg/mL
MIC (Escherichia coli [2]): 8 µg/mL
MIC (Salmonella enterica): 8 µg/mL
HC50 at 1 h [3]: 374 µg/mL
MIC (Staphylococcus aureus [4]): 1 µg/mL
MIC (Staphylococcus aureus [5]): 1 µg/mL
MIC (Staphylococcus aureus [6]): 1 µg/mL
MIC (Staphylococcus aureus [7]): 16 µg/mL
MIC (Staphylococcus aureus [8]): 8 µg/mL
MIC (Staphylococcus aureus [9]): 2 µg/mL
MIC (Staphylococcus aureus [10]): 2 µg/mL
MIC (Staphylococcus aureus [11]): 32 µg/mL
MIC (Staphylococcus aureus [12]): 2 µg/mL
MIC (Klebsiella pneumoniae [13]): 16 µg/mL
MIC (Klebsiella pneumoniae [14]): 16 µg/mL
MIC (Klebsiella pneumoniae [15]): 16 µg/mL
MIC (Klebsiella pneumoniae [16]): > 128 µg/mL
MIC (Klebsiella pneumoniae [17]): 32 µg/mL
MIC (Klebsiella pneumoniae [18]): 16 µg/mL
MIC (Klebsiella pneumoniae [19]): > 128 µg/mL
MIC (Klebsiella pneumoniae [20]): 8 µg/mL
MIC (Klebsiella pneumoniae [21]): 16 µg/mL
MIC (Klebsiella pneumoniae [22]): > 128 µg/mL
MIC (Klebsiella pneumoniae [23]): > 128 µg/mL
MIC (Klebsiella pneumoniae [24]): > 128 µg/mL
MIC (Escherichia coli [25]): 16 µg/mL
MIC (Escherichia coli [26]): 16 µg/mL
MIC (Escherichia coli [27]): 2 µg/mL
MIC (Escherichia coli [28]): 8 µg/mL
MIC (Escherichia coli [29]): 1 µg/mL
MIC (Escherichia coli [30]): 16 µg/mL
MIC (Escherichia coli [31]): 8 µg/mL
MIC (Escherichia coli [32]): 8 µg/mL
MIC (Escherichia coli [33]): 16 µg/mL
MIC (Escherichia coli [34]): 128 µg/mL
MIC (Escherichia coli [35]): 16 µg/mL
MIC (Escherichia coli [36]): 1 µg/mL
Activity (Staphylococcus aureus [37]): Active
Activity (Escherichia coli [38]): Active
Activity (Staphylococcus aureus [39]): Active
Activity (Escherichia coli [40]): Active

CCCCCCCC[N+](C)(C)CC(=O)Nc1ccc(C(=O)/C=C/c2ccc(F)cc2F)cc1.[Cl-]
MIC (Staphylococcus aureus [1]): 2 µg/mL
MIC (Enterococcus faecalis): 2 µg/mL
MIC (Escherichia coli [2]): 4 µg/mL
MIC (Salmonella enterica): 4 µg/mL
HC50 at 1 h [3]: 54 µg/mL
MIC (Staphylococcus aureus [4]): 1 µg/mL
MIC (Staphylococcus aureus [5]): 1 µg/mL
MIC (Staphylococcus aureus [6]): 0.5 µg/mL
MIC (Staphylococcus aureus [7]): 8 µg/mL
MIC (Staphylococcus aureus [8]): 4 µg/mL
MIC (Staphylococcus aureus [9]): 0.5 µg/mL
MIC (Staphylococcus aureus [10]): 1 µg/mL
MIC (Staphylococcus aureus [11]): 4 µg/mL
MIC (Staphylococcus aureus [12]): 2 µg/mL
MIC (Klebsiella pneumoniae [13]): 4 µg/mL
MIC (Klebsiella pneumoniae [14]): 8 µg/mL
MIC (Klebsiella pneumoniae [15]): 8 µg/mL
MIC (Klebsiella pneumoniae [16]): 8 µg/mL
MIC (Klebsiella pneumoniae [17]): 4 µg/mL
MIC (Klebsiella pneumoniae [18]): 4 µg/mL
MIC (Klebsiella pneumoniae [19]): 16 µg/mL
MIC (Klebsiella pneumoniae [20]): 8 µg/mL
MIC (Klebsiella pneumoniae [21]): 4 µg/mL
MIC (Klebsiella pneumoniae [22]): 8 µg/mL
MIC (Klebsiella pneumoniae [23]): 8 µg/mL
MIC (Klebsiella pneumoniae [24]): 8 µg/mL
MIC (Escherichia coli [25]): 4 µg/mL
MIC (Escherichia coli [26]): 4 µg/mL
MIC (Escherichia coli [27]): 2 µg/mL
MIC (Escherichia coli [28]): 4 µg/mL
MIC (Escherichia coli [29]): 8 µg/mL
MIC (Escherichia coli [30]): 4 µg/mL
MIC (Escherichia coli [31]): 4 µg/mL
MIC (Escherichia coli [32]): 4 µg/mL
MIC (Escherichia coli [33]): 4 µg/mL
MIC (Escherichia coli [34]): 16 µg/mL
MIC (Escherichia coli [35]): 4 µg/mL
MIC (Escherichia coli [36]): 2 µg/mL
Activity (Staphylococcus aureus [37]): Active
Activity (Escherichia coli [38]): Active
Activity (Staphylococcus aureus [39]): Active
Activity (Escherichia coli [40]): Active

— ChEMBL document CHEMBL4138242, “Synthesis and antibacterial evaluation of novel cationic chalcone derivatives possessing broad spectrum antibacterial activity” (Eur J Med Chem, 2018)
